Laboratory results: ChEMBL document CHEMBL1123488, “Agents for the treatment of brain edema. 2. [(2,3,9,9a-Tetrahydro-3-oxo-9a-substituted-1H-fluoren-7-yl)oxy]+ ++alkanoi c acids and some of their analogues” (J Med Chem, 1986)

Columns and labels:
[1] = % distribution in octanol versus pH7.4 buffer; format: physicochemical; conditions: pH 7.4
[2] = Dissociation constant (pKa) (determined in 30% EtOH); format: physicochemical
Felis catus = species: Felis catus; experiment: In vitro concentration required for 50% inhibition of swelling of cat cerebrocortical slices; format: functional; conditions: read-out: I50
Outline: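 Cat cortical slices were weighed and incubated 60 min at 22 °C in 27 mM K+ medium, with HCO3- added for the last 40 min and inhibitor present throughout. Swelling = (final − initial wet weight)/initial wet weight × 100. The HCO3−-dependent increment was taken as the target. I50 is the molarity giving 50% inhibition, read from the concentration–response curve.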

Row | SMILES | Distribution [1] [%] | pKa [2] | IC50 (Felis catus; Felis catus) [nM] | IC50 (Felis catus) [nM]
1 | CCCC12CCC(=O)C=C1c1ccc(OCC(=O)O)cc1C2 (configuration not stated) | 49 | 4.05 | 50 | –
2 | CCC12CCC(=O)C=C1c1c(cc(OCC(=O)OCC(=O)O)c(Cl)c1Cl)C2 (stereo in doubt; (+)-16b-8) | 83 | – | – | 3
3 | CCC12CCC(=O)C=C1c1c(cc(OCC(=O)O)c(Cl)c1Cl)C2 (single isomer, unassigned; (+)) | – | – | – | 10
4 | CCC12C=CC(=O)C=C1c1c(cc(OCC(=O)O)c(Cl)c1Cl)C2 (configuration not stated) | 79 | 3.7 | > 10 | –
5 | CCCC12CCC(C(C)=O)=C1c1c(cc(OCC(=O)O)c(Cl)c1Cl)C2 (configuration not stated) | 95 | 4.1 | 100 | –
6 | CCCC12CCC(=O)C=C1c1c(cc(OCC(=O)OC(C)(C)C(=O)O)c(Cl)c1Cl)C2 (single isomer, unassigned; (+)) | 98 | 3.8 | 0.004 | –
7 | CCCC12CCC(=O)C=C1c1c(cc(OCCCC(=O)O)c(Cl)c1Cl)C2 (configuration not stated) | 99.8 | 3.7 | 3 | –
8 | CCCC12CCC(=O)C=C1c1c(cc(SCC(=O)O)c(Cl)c1Cl)C2 (configuration not stated) | 99 | 4.7 | > 1000 | –
9 | CCCC12CCC(=O)C(C)=C1c1c(cc(OCC(=O)O)c(Cl)c1Cl)C2 (configuration not stated) | 98 | 3.5 | > 100 | –
10 | CCCC12CCC(=O)C=C1c1c(cc(OCC(=O)O)c(C)c1C)C2 (configuration not stated) | 49 | 4.3 | 100 | –
11 | CCCC12CCC(=O)C=C1c1c(cc(OCC(=O)O)c(Cl)c1Cl)C2 (single isomer, unassigned; (-)) | – | – | – | 10000
12 | CCCC12CC(=O)C=C1c1c(cc(OCC(=O)O)c(Cl)c1Cl)C2 (configuration not stated) | 88 | 3.84 | 100 | –
13 | CCC12CCC(=O)C=C1c1c(cc(OCC(=O)OCC3CCC(CO)O3)c(Cl)c1Cl)C2 (configuration not stated) | 99.7 | – | 1000 | –
14 | CC12CCC(=O)C=C1c1c(cc(OCC(=O)O)c(Cl)c1Cl)C2 (configuration not stated) | 62 | 3.75 | 10 | –
15 | CCCC12CCC(=O)C=C1c1c(cc(O)c(Cl)c1Cl)C2 (single isomer, unassigned; (+)) | 11 | 6.18 | > 10000 | –
16 | CCC12CCC(=O)C=C1c1c(cc(OCC(=O)O)c(Cl)c1Cl)C2 (stereo in doubt; 5b) | – | – | – | 30
17 | CCC12CCC(=O)C=C1c1c(cc(OCC(=O)OCCCO)c(Cl)c1Cl)C2 (configuration not stated) | 99.3 | – | 0.7 | –
18 | CCC12CCC(=O)C=C1c1c(cc(OCC(=O)OCCN3CCOCC3)c(Cl)c1Cl)C2 (configuration not stated) | 98.6 | 5.08 | > 10 | –
19 | CCCCC12CCC(=O)C=C1c1c(cc(OCC(=O)O)c(Cl)c1Cl)C2 (configuration not stated) | 98 | 3.5 | > 10 | –
20 | CCCC12CCC(=O)C=C1c1c(cc(OCC(=O)NN(C)C)c(Cl)c1Cl)C2 (configuration not stated) | 99.7 | 3.9 | > 100 | –

Row | SMILES | Distribution [1] [%] | pKa [2] | IC50 (Felis catus; Felis catus) [nM] | IC50 (Felis catus) [nM]
21 | CCOC(=O)COc1cc2c(c(Cl)c1Cl)C1=CC(=O)CCC1(CC)C2 (single isomer, unassigned; (+)) | > 99.9 | – | – | 0.1
22 | CCC12CCC(=O)C=C1c1c(cc(OCCCC(=O)O)c(Cl)c1Cl)C2 (configuration not stated) | 99.2 | 3.7 | > 10000 | –
23 | CCOC(=O)COc1cc2c(c(Cl)c1Cl)C1=CC(=O)CCC1(CC)C2 (single isomer, unassigned; (-)) | – | – | – | > 10000
24 | CC(C)C12CCC(=O)C=C1c1c(cc(OCC(=O)O)c(Cl)c1Cl)C2 (configuration not stated) | 89 | 3.83 | > 100 | –
25 | CCCC12CCC(=O)C=C1c1c(cc(OCC(=O)NCCN(C)C)c(Cl)c1Cl)C2 (configuration not stated) | 99.7 | 7.7 | > 1000 | –
26 | CCC12CCC(=O)C=C1c1c(cc(OCC(=O)OCc3cccnc3)c(Cl)c1Cl)C2 (configuration not stated) | > 99.9 | 3.32 | 0.1 | –
27 | CCC12CCC(=O)C=C1c1c(cc(OCC(=O)OCC3COC(C)(C)O3)c(Cl)c1Cl)C2 (configuration not stated) | 99.9 | – | > 10 | –
28 | CCOC(=O)COc1cc2c(c(Cl)c1Cl)C1=CC(=O)CCC1(CC)C2 (stereo in doubt; 16b-1) | > 99.8 | – | – | 0.2
29 | CCCC12CCC(=O)C=C1c1c(cc(OCC(=O)OC)c(Cl)c1Cl)C2 (configuration not stated) | > 99.9 | – | 0.002 | –
30 | CCC12CCC(=O)C=C1c1c(cc(OCC(=O)O)c(Cl)c1Cl)C2 (stereo in doubt; (-)-5b) | 81 | 3.6 | – | 30000
31 | CCC12CCC(=O)C=C1c1c(cc(OCC(=O)OCC(=O)O)c(Cl)c1Cl)C2 (stereo in doubt; 16b-8) | 91 | 3.8 | 6 | –
32 | CCC12CCC(=O)C=C1c1c(cc(OCC(=O)OC(C)(C)C(=O)O)c(Cl)c1Cl)C2 (stereo in doubt; (+)-16b-9) | 96 | – | – | 0.5
33 | C=CC12CCC(=O)C=C1c1c(cc(OCC(=O)O)c(Cl)c1Cl)C2 (configuration not stated) | 70 | 3.5 | > 10 | –
34 | CCC12CCC(=O)C=C1c1c(cc(OCC(=O)OCC(C)=O)c(Cl)c1Cl)C2 (configuration not stated) | > 99.9 | – | 1 | –
35 | CCC12CCC(=O)C=C1c1c(cc(OCc3nn[nH]n3)c(Cl)c1Cl)C2 (configuration not stated) | 95 | 3.72 | > 100 | –
36 | CCCC12CCC(=O)C=C1c1c(cc(OCC(=O)OC(CC)(CC)C(=O)O)c(Cl)c1Cl)C2 (single isomer, unassigned; (+)) | > 99.9 | 3.4 | 0.04 | –
37 | O=C(O)COc1cc2c(c(Cl)c1Cl)C1=CC(=O)CCC1(C1CCCC1)C2 (configuration not stated) | 97 | 3.83 | 1 | –
38 | CCC12CCC(=O)C=C1c1c(cc(OCC(=O)OC(C)(C)C(=O)O)c(Cl)c1Cl)C2 (stereo in doubt; 16b-9) | 95 | 3.8 | 1 | –
39 | CCC12CCC(=O)C=C1c1c(cc(OCC(=O)OC)c(Cl)c1Cl)C2 (configuration not stated) | 99.5 | – | 20 | –
40 | CCCC12CCC(=O)C=C1c1c(cc(OCC(=O)O)c(Cl)c1Cl)C2 (stereo in doubt; 5c) | 93 | 3.6 | – | 0.04
